From ChEMBL document CHEMBL4020814, “Synthesis, Binding Mode, and Antihyperglycemic Activity of Potent and Selective (5-Imidazol-2-yl-4-phenylpyrimidin-2-yl)[2-(2-pyridylamino)ethyl]amine Inhibitors of Glycogen Synthase Kinase 3” (J Med Chem, 2017)

Columns and labels:
[1] = molecular target: Angiopoietin-1 receptor (Homo sapiens, UniProt Q02763)
[2] = molecular target: Casein kinase I isoform epsilon (Homo sapiens, UniProt P49674); test: Inhibition of human CK1epsilon using biotin peptide substrate after 1 hr by scintillation counting method
[3] = Stability in human liver microsomes assessed as half life; type: ADME, microsome
[4] = test system: Rattus norvegicus; test: Toxicity in diabetic ZDF rat assessed as increase in beta-catenin mRNA levels in brain administered at 130 mg/kg/day infused over 20 hrs; type: organism-based; conditions: in vivo
[5] = Oral bioavailability in diabetic ZDF fa/fa rat at 8 mg/kg administered 4.5 and 0.5 hrs prior to oral glucose challenge; type: ADME, organism-based; conditions: in vivo
[6] = Plasma concentration in diabetic db/db mouse at 30 mg/kg administered at 4.5 and 0.5 hrs prior to oral glucose challenge measured 20 mins post second dose; conditions: plasma
[7] = Half life in diabetic ZDF fa/fa rat at 8 mg/kg administered 4.5 and 0.5 hrs prior to oral glucose challenge; type: ADME, organism-based; conditions: in vivo
[8] = test system: Mus musculus; test: Effect on insulin level in diabetic ob/ob mouse administered at 30 mg/kg, po measured post glucose challenge; type: ADME, organism-based; conditions: in vivo
In short: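 ob/ob mice aged 9–10 weeks, 6–8 per group, given an oral glucose tolerance test with oral dosing at −4.5 and −0.5 h (vehicle captisol). Plasma glucose and insulin were measured after the glucose challenge. Values are mean ± SEM.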

[9] = test system: Mus musculus; test: Effect on urine glucose levels in diabetic db/db mouse administered orally at 4.5 and 0.5 hrs prior to oral glucose challenge; type: ADME; conditions: in vivo
[10] = test system: Rattus norvegicus; test: Effect on plasma glucose levels in lean ZDF fa/fa rat administered at 30 mg/kg dosed at 4.5 and 0.5 hrs prior to oral glucose challenge by oral glucose tolerance test; type: ADME, organism-based; conditions: in vivo
[11] = test system: Rattus norvegicus; test: Reduction in plasma insulin level in diabetic ZDF fa/fa rat at 30 mg/kg, po administered as single dose measured after 60 mins; type: ADME, organism-based; conditions: in vivo, 1 h
In short: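 Twelve-week-old male ZDF (fa/fa) rats with fasted basal glucose of 500–550 mg/dL, food removed 3–4 h before dosing. A single oral dose was given with vehicle 15% captisol. Plasma glucose and insulin were measured from serial tail-snip bleeds, n = 8/group, mean ± SEM.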

[12] = Half life in po dosed diabetic ZDF rat; type: ADME, organism-based; conditions: in vivo
[13] = Oral bioavailability in diabetic ZDF rat; type: ADME, organism-based; conditions: in vivo
[14] = Cmax in po dosed diabetic ZDF rat; type: ADME, organism-based; parameters: route oral; conditions: in vivo
[15] = AUC in po dosed diabetic ZDF rat; type: ADME, organism-based; conditions: in vivo
[16] = Clearance in iv dosed diabetic ZDF rat; type: ADME, organism-based; conditions: in vivo
In short: (§1)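 ZDF (fa/fa) rats dosed intravenously; clearance and steady-state volume of distribution derived from plasma concentration–time data.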

[17] = Volume of distribution at steady state in iv dosed diabetic ZDF rat; type: ADME, organism-based; conditions: in vivo, read-out: Vdss
In short: as §1

[18] = test system: Rattus norvegicus; test: Effect on plasma insulin level in diabetic ZDF fa/fa rat assessed as plasma insulin levels at 5 mg/kg, iv prime dose with continuous infusion at 64 ug/kg/min for 4 days (reference value: 3.9 +/- 0.6 ng/ml); type: ADME, organism-based; conditions: in vivo, 96 h
[19] = test system: Rattus norvegicus; test: Toxicity in diabetic ZDF rat assessed as increase in beta-catenin mRNA levels in liver administered at 130 mg/kg/day infused over 20 hrs; type: organism-based; conditions: in vivo
[20] = test system: Rattus norvegicus; test: Toxicity in diabetic ZDF rat assessed as increase in beta-catenin mRNA levels in lungs administered at 130 mg/kg/day infused over 20 hrs; type: organism-based; conditions: in vivo
[21] = test system: Rattus norvegicus; test: Toxicity in diabetic ZDF rat assessed as increase in beta-catenin mRNA levels in colon administered at 130 mg/kg/day infused over 20 hrs; type: organism-based; conditions: in vivo
[22] = test system: Rattus norvegicus; test: Toxicity in diabetic ZDF rat assessed as increase in beta-catenin mRNA levels in adipose tissue administered at 130 mg/kg/day infused over 20 hrs; type: organism-based; conditions: in vivo
[23] = test system: Rattus norvegicus; test: Toxicity in diabetic ZDF rat assessed as increase in cyclin D1 mRNA levels in brain administered at 130 mg/kg/day infused over 20 hrs; type: organism-based; conditions: in vivo
[24] = test system: Rattus norvegicus; test: Toxicity in diabetic ZDF rat assessed as increase in cyclin D1 mRNA levels in liver administered at 130 mg/kg/day infused over 20 hrs; type: organism-based; conditions: in vivo
[25] = test system: Rattus norvegicus; test: Toxicity in diabetic ZDF rat assessed as increase in cyclin D1 mRNA levels in lung administered at 130 mg/kg/day infused over 20 hrs; type: organism-based; conditions: in vivo
[26] = test system: Rattus norvegicus; test: Toxicity in diabetic ZDF rat assessed as increase in cyclin D1 mRNA levels in colon administered at 130 mg/kg/day infused over 20 hrs; type: organism-based; conditions: in vivo
[27] = test system: Rattus norvegicus; test: Toxicity in diabetic ZDF rat assessed as increase in cyclin D1 mRNA levels in adipose tissue administered at 130 mg/kg/day infused over 20 hrs; type: organism-based; conditions: in vivo
[28] = test system: Mus musculus; test: Effect on insulin level in diabetic db/db mouse at 30 mg/kg administered at 4.5 and 0.5 hrs prior to oral glucose challenge; type: ADME, organism-based; conditions: in vivo
In short: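 db/db mice, 6–8 per group, fasted ~6 h (food removed 3 h before prebleed), dosed orally at −4.5 and −0.5 h relative to oral glucose (vehicle 10% captisol). Tail-snip blood glucose was read by glucometer or analyzer; plasma insulin was measured by ELISA.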

[29] = species: Mus musculus; test: Effect on insulin levels in streptozotocin-treated mouse fed with high fat diet; type: ADME; conditions: in vivo
In short: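 Mice on a high-fat diet with intermittent streptozotocin were dosed orally at −4.5 and −0.5 h before oral glucose challenge. Post-challenge glucose AUC and insulin were measured.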

[30] = test system: Rattus norvegicus; test: Effect on plasma insulin level in obese ZDF fa/fa rat at 30 mg/kg dosed at 4.5 and 0.5 hrs prior to oral glucose challenge measured at -250 mins (reference value: 7.2 +/- 0.6 ng/ml); type: ADME, organism-based; conditions: in vivo
[31] = test system: Rattus norvegicus; test: Effect on plasma insulin level in obese ZDF fa/fa rat at 30 mg/kg dosed at 4.5 and 0.5 hrs prior to oral glucose challenge measured at -45 mins (reference value: 6.9 +/- 0.3 ng/ml); type: ADME, organism-based; conditions: in vivo
[32] = test system: Rattus norvegicus; test: Effect on plasma insulin level in obese ZDF fa/fa rat at 30 mg/kg dosed at 4.5 and 0.5 hrs prior to oral glucose challenge measured at 25 mins (reference value: 8.5 +/- 0.7 ng/ml); type: ADME, organism-based; conditions: in vivo
[33] = test system: Rattus norvegicus; test: Effect on plasma insulin level in obese ZDF fa/fa rat at 30 mg/kg dosed at 4.5 and 0.5 hrs prior to oral glucose challenge measured at 60 mins (reference value: 7.8 +/- 0.8 ng/ml); type: ADME, organism-based; conditions: in vivo
[34] = test system: Rattus norvegicus; test: Effect on plasma insulin level in lean ZDF fa/fa rat at 30 mg/kg dosed at 4.5 and 0.5 hrs prior to oral glucose challenge measured at -250 mins (reference value: 0.2 +/- 0.1 ng/ml); type: ADME, organism-based; conditions: in vivo
[35] = test system: Rattus norvegicus; test: Effect on plasma insulin level in lean ZDF fa/fa rat at 30 mg/kg dosed at 4.5 and 0.5 hrs prior to oral glucose challenge measured at -45 mins (reference value: 0.2 +/- 0.1 ng/ml); type: ADME, organism-based; conditions: in vivo
[36] = test system: Rattus norvegicus; test: Effect on plasma insulin level in lean ZDF fa/fa rat at 30 mg/kg dosed at 4.5 and 0.5 hrs prior to oral glucose challenge measured at 25 mins (reference value: 0.4 +/- 0.1 ng/ml); type: ADME, organism-based; conditions: in vivo
[37] = test system: Rattus norvegicus; test: Effect on plasma insulin level in lean ZDF fa/fa rat at 30 mg/kg dosed at 4.5 and 0.5 hrs prior to oral glucose challenge measured at 60 mins (reference value: 0.3 +/- 0.1 ng/ml); type: ADME, organism-based; conditions: in vivo, 1 h

Sequence of Angiopoietin-1 receptor (Q02763 whole entry, canonical isoform): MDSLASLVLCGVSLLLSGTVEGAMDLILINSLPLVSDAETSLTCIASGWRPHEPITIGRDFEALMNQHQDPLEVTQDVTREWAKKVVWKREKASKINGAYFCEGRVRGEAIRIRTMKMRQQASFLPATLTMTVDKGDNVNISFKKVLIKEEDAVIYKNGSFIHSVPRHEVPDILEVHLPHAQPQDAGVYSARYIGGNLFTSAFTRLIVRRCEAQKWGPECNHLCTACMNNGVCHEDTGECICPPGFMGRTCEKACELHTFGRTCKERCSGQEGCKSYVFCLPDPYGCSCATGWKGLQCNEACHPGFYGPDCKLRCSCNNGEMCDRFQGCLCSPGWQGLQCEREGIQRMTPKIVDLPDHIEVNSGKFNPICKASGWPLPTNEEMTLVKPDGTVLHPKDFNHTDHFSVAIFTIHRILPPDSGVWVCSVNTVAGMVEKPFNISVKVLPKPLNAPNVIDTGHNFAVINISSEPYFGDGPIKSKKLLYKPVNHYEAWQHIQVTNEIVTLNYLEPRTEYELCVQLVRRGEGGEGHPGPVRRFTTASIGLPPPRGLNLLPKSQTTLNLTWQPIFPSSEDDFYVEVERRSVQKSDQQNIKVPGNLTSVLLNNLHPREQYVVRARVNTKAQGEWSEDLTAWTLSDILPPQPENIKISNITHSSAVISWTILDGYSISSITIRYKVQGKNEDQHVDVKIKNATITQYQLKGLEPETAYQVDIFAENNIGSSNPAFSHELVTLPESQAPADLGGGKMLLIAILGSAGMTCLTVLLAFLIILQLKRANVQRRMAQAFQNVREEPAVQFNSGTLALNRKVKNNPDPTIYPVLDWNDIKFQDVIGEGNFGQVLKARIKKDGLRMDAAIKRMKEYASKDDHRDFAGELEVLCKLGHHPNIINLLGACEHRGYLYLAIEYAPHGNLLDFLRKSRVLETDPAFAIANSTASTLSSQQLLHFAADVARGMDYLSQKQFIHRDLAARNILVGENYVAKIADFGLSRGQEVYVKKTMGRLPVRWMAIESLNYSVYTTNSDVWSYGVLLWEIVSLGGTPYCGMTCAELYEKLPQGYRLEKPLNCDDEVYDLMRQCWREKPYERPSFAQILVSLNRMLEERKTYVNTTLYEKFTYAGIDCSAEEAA
Sequence of Casein kinase I isoform epsilon (P49674 whole entry, canonical isoform): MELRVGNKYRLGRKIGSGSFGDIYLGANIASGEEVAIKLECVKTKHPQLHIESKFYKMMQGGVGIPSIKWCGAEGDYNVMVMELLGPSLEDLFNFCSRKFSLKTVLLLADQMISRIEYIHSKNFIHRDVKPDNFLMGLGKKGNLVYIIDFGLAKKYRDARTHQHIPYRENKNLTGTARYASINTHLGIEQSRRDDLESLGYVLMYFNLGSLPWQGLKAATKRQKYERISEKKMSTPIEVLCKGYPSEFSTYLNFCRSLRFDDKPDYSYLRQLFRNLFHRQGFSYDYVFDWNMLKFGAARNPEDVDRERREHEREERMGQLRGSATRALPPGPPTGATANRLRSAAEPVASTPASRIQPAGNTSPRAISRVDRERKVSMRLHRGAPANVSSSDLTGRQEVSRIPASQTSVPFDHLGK

## Cc1c[nH]c(-c2cnc(NCCNc3ccc(C#N)cn3)nc2-c2ccc(Cl)cc2Cl)n1 [LADUVIGLUSIB]
[1]
  IC50: > 5 µM
[2]
  IC50: > 5 µM
[3]
  half-life: 1.82 h
[4]
  Activity: Non-Toxic
[5]
  bioavailability: 36%
[6]
  concentration at 20 min: 15000 ng/mL
[7]
  half-life: 1.53 h
[8]
  Activity: Toxic
[9]
  Activity: Non-Toxic
[10]
  Activity: Non-Toxic
[11]
  Activity: Toxic
[12]
  half-life: 1.53 to 1.63 h
[13]
  bioavailability: 36 to 43%
[14]
  Cmax: 400 ng/mL
[15]
  AUC: 1420 ng·h/mL
[16]
  clearance: 43 mL/min/kg
[17]
  Vd: 3.6 L/kg
[18]
  Activity: 3.1 ng/mL
[19]
  Activity: Non-Toxic
[20]
  Activity: Non-Toxic
[21]
  Activity: Non-Toxic
[22]
  Activity: Non-Toxic
[23]
  Activity: Non-Toxic
[24]
  Activity: Non-Toxic
[25]
  Activity: Non-Toxic
[26]
  Activity: Non-Toxic
[27]
  Activity: Non-Toxic
[28]
  Activity: Non-Toxic
[29]
  Activity: Toxic
[30]
  Activity: 6.3 ng/mL
[31]
  Activity: 5.3 ng/mL
[32]
  Activity: 4.8 ng/mL
[33]
  Activity: 5.2 ng/mL
[34]
  Activity: 0.3 ng/mL
[35]
  Activity: 0.3 ng/mL
[36]
  Activity: 0.6 ng/mL
[37]
  Activity: 0.4 ng/mL
